The list is not random: actives were taken first. Their share in the collection is about 1.5%.
EBI2 block: blocks human EBI2 receptor beta-arrestin signaling | P32249 | EBI2 beta-arrestin recruitment, luminescence, 7a,25-OHC stimulated | inhibition, % at 5 µM | 360,000 tested, 0.81% active; in the data active = inhibition above about 38%;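 also: enzyme fragment complementation signal reports receptor beta-arrestin coupling in cells; 0% = agonist plus DMSO wells and 100% = wells without agonist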
Target sequence (P32249 whole entry, looked up, the tested form may be a part): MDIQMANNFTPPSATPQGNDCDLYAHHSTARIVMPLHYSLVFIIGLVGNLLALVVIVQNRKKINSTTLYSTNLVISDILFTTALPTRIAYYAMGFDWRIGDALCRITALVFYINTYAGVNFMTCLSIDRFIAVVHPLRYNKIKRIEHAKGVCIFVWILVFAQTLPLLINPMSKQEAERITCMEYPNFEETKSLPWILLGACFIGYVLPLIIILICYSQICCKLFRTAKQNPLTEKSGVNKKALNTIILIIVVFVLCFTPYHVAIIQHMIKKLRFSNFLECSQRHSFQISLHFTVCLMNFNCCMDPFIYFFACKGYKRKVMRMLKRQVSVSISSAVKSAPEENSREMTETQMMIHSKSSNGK
APJ agonist: APJ receptor agonism; P35414; activation, % at 20 µM; 330,000 tested, 0.11% active; CHO-K1 APJ PathHunter beta-arrestin, luminescence; 0% DMSO wells, 100% apelin; AID 2520;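 active = activation more than six SD over the plate average, tested at 20 µM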;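 also: 0% = DMSO alone and 100% = apelin-13 at 10 nM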
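Test system: CHO-K1 APJ beta-arrestin complementation cell line. Amount: cell density 1000 per well. Controls: DMSO negative, 10 nM Apelin-13 positive. Signal: luminescent beta-gal fragment complementation, chemiluminescent substrate. Read-out basis: agonist-driven arrestin binding to APJ. Timing: compound stimulation 90 min at 25 °C, detection 60 min.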
CXCR6 inh: blocks human CXCR6 beta-arrestin recruitment | AID 602244 | inhibition, % at 20 µM | O00574 | 360,000 tested, 0.36% active | CHO-K1 PathHunter CXCR6 beta-arrestin, luminescence; in the data active = inhibition above about 34%, passing the limit was not always enough;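 also: antagonist mode with CXCL16 agonist at 10 nM final; 0% = 10 nM CXCL16 with DMSO and 100% = unstimulated wells without agonist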
CCR6 antag: blocks CCL20-driven beta-arrestin recruitment at human CCR6; P51684; CHO-K1 CCR6 PathHunter beta-arrestin, luminescence, CCL20-stimulated; inhibition, % at 20 µM; 340,000 tested, 0.49% active; AID 493098;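 active = compounds whose inhibition of the agonist-driven luminescence signal at 20 µM reaches about 50%, limit read from the data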;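 also: cells stimulated with CCL20 at 14 nM final; plate controls were DMSO with CCL20 for no effect and DMSO without agonist for full effect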
Target sequence (P51684 whole entry, looked up): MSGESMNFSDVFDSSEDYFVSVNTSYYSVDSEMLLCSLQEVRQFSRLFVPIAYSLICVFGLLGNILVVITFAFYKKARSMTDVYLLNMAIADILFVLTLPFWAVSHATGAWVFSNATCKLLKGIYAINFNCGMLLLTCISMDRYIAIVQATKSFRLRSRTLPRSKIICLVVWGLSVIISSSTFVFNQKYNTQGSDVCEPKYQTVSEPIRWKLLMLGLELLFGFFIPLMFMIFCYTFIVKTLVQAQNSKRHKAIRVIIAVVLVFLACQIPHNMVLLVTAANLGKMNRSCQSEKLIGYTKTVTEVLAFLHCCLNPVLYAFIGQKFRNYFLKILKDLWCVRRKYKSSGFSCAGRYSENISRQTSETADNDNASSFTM
APJ antag: antagonists of human APJ apelin receptor; P35414; CHO-K1 APJ beta-arrestin complementation, luminescence; inhibition, % at 20 µM; 330,000 tested, 0.32% active;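 active = inhibition above about 40% at 20 µM, limit read from the data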;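 also: cells challenged with 10 nM apelin-13 agonist together with compound; plate controls were apelin-13 plus DMSO wells for no effect and DMSO wells lacking apelin-13 for full effect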
APJ antag conf: APJ receptor antagonism confirmation | 950 tested, 66% active | AID 2766 | APJ beta-arrestin recruitment, luminescence, antagonist mode | inhibition, % at 20 µM | shares compounds with APJ antag; in the data active = inhibition above about 50%
An asterisk follows results filed as active; . = no result shown.

SMILES | EBI2 block | APJ agonist | CXCR6 inh | CCR6 antag | APJ antag | APJ antag conf
COc1ccc(OC)c(C2=Nn3c(nnc3-c3ccco3)SC2)c1 | 31.6 | -0.3 | 10.7 | 14.5 | 16.5 | .
N#CC(c1ccccc1)c1ccc2c(C(F)(F)F)cc(C(F)(F)F)nc2n1 (stereo not drawn) | -19.8 | -5.3 | 22.8 | 53.1* | 41.7* | 87.8*
O=C(NNC(=S)Nc1ccccc1)c1ccncc1 | -2.9 | -3.8 | -3.2 | 6.3 | -5.1 | .
CCCCCCn1c(COc2ccccc2F)nnc1SCC(=O)c1c(N)n(C)c(=O)n(C)c1=O | . | 5.1 | . | . | -4.7 | .
COc1ccc(Cl)cc1NC(=O)NCCN1CCNC1=O | 4.0 | 2.7 | 0.7 | -0.4 | 18.5 | .
COc1ccc(N2CCOCC2)c(NC(=O)c2ccc3c(c2)OCO3)c1 | -3.9 | -1.4 | 1.0 | 19.9 | 51.0* | 29.6
O=C(Nc1ccc(Cl)cc1)C1=Cc2cc(Cl)ccc2OC1 | 4.9 | -3.3 | -6.0 | 12.7 | 3.3 | .
CC(C)(C)NC(=O)C(c1ccc(F)cc1)N(Cc1ccco1)C(=O)CCC(=O)Nc1ccccn1 (stereo not drawn) | 6.0 | -0.8 | 6.6 | 9.2 | 18.5 | .
CC(C)(C)CC(C)(C)NC(=O)Nc1cccc([N+](=O)[O-])c1 | 7.6 | 0.0 | -24.3 | 14.1 | 2.8 | .
CC(C)CC1Nc2ncnc(N3CCN(c4ccccc4)CC3)c2N(Cc2ccccc2)C1=O (stereo not drawn) | 1.1 | 1.2 | 15.5 | 10.1 | -4.6 | .
CC(=O)Nc1ccc(NC(=O)CCC(=O)OCC(=O)c2cccc([N+](=O)[O-])c2)cc1 | 14.5 | -9.7 | 26.9 | 38.5 | 47.2* | 86.4*
CN(C)CCNC(=O)c1ccc2c(c1)N(Cc1ccc(F)cc1)CCS2 | 0.7 | -5.2 | 4.5 | 13.4 | 52.4* | 13.5
OC1CCN(c2c3c(nc4cc(-c5ccc(F)cc5)nn24)CCC3)CC1 | 16.6 | 0.6 | -1.3 | -4.2 | -9.3 | .
O=C(CCN1C(=O)C2C3CC(C(Br)C3Br)C2C1=O)OCC(=O)c1cccc([N+](=O)[O-])c1 (stereo not drawn) | 11.8 | -13.5 | 28.2 | 55.3* | 59.3* | 99.6*
CC(C)Cc1nc2oc3c(Cl)ncnc3c2c2c1CCC2 | 48.3* | -2.1 | 14.8 | 22.7 | 40.8* | 86.4*
Cc1ccc(-c2cc(C(=O)N3CC(C)OC(C)C3)c3ccccc3n2)o1 (stereo not drawn) | -17.3 | 0.3 | 1.3 | -2.0 | 2.0 | .
O=C(NNC(=S)Nc1ccccc1)NNC(=S)Nc1ccccc1 | 14.1 | -10.5 | 27.6 | 55.6* | 44.3* | 88.2*
C=CCn1c(C)c(C(C)=O)c(SC)nc1=S | -3.6 | -2.3 | -1.5 | 8.4 | -1.8 | .
CCOc1ccccc1CNn1cnnc1 | -5.9 | -2.4 | -15.2 | 1.0 | 3.3 | .
COc1ccc(-c2cc(C(=O)N(C)CC(=O)Nc3ccccc3Br)c3ccccc3n2)cc1OC | -34.1 | 6.1 | -11.4 | 0.1 | -0.3 | .
C=CCn1c(-c2cccc3ccccc23)n[nH]c1=S | 13.1 | -1.6 | 4.2 | -18.1 | 43.1* | 14.7
COc1ccc(NS(=O)(=O)c2csc(C(=O)N3CCCC3)c2)cc1 | -0.3 | -3.2 | 5.5 | 1.4 | -0.9 | .
COc1cc(OC)cc(C(=O)N/N=C(\C)CC(=O)Nc2ccccn2)c1 | -4.7 | 2.5 | 2.3 | 2.0 | -20.7 | .
Oc1ccccc1/C=N/Nc1cc(N2CCCC2)nc(N2CCCC2)n1 | 27.6 | -2.7 | 15.7 | 34.7 | 42.3* | 41.9
O=c1c(N=Nc2ccc(O)cc2)c(-c2ccccc2)[nH]n1-c1ccc([N+](=O)[O-])cc1 | 33.7 | -5.7 | 37.1 | 52.0* | 54.1* | 42.6
SMILES | EBI2 block | APJ agonist | CXCR6 inh | CCR6 antag | APJ antag | APJ antag conf
Oc1c(C=Nc2cccc3cccnc23)sc2ccccc12 | . | -30.1 | . | . | 92.4* | 142.9*
CN(C(=O)CSc1nnc2n1CCCCC2)C1(C#N)CCCCC1 | -4.1 | -1.4 | 0.7 | 4.5 | -0.9 | .
CCN(CC)c1ccc(C(=O)NC(=S)Nc2cc(S(=O)(=O)N3CCOCC3)ccc2-n2cncn2)cc1 | 9.5 | -7.0 | 9.0 | 34.5 | 41.1* | 81.5*
Cc1cc(C)nc(NNS(=O)(=O)c2ccc(F)c(Cl)c2)n1 | 29.5 | -22.3 | 21.0 | 42.1 | 52.8* | 109.4*
NS(=O)(=O)c1ccc(N=Nc2c(=O)[nH]n3c(=O)c4c([nH]c23)CCCC4)cc1 | 7.7 | -8.6 | 24.7 | 35.4 | 45.3* | 58.0*
Cc1ccc(N=Nc2c(N)[nH]n3c(=O)cc(C)nc23)cc1 | -5.5 | . | -1.3 | 14.5 | . | .
CCC(=O)N1CCc2cc(Br)c(S(=O)(=O)CCC(=O)NCCc3ccccc3)cc21 | 4.3 | . | -1.5 | -3.3 | . | .
O=C(CNCCC1=CCCCC1)Nc1ccc(N2CCCCCC2)cc1 | -8.7 | 0.9 | -10.0 | 13.8 | -13.9 | .
Cc1cnc(C(=O)Nc2nc(-c3ccccc3)cs2)cn1 | -0.5 | -1.1 | 6.5 | 12.7 | 9.8 | .
CCOc1ccc(C(=O)NC(=S)Nc2cccnc2)cc1[N+](=O)[O-] | -10.0 | -5.1 | 17.2 | 33.8 | 43.1* | 43.2
CC1CCN(S(=O)(=O)c2cn(CC(=O)Nc3cccc(C#N)c3)cn2)CC1 | -5.8 | -1.0 | -8.4 | 15.8 | 2.7 | .
O=C(NNc1ccc(-c2csnn2)cc1)c1cc(Cl)cc(Cl)c1 | 14.2 | -8.3 | 14.5 | 47.3 | 53.8* | 64.6*
CC(=O)c1cccc(NC(=O)Cn2cnc(S(=O)(=O)N3CCC(C)CC3)c2)c1 | 9.0 | -3.2 | -9.1 | -2.8 | 41.6* | 23.1
Cc1ccc(C)c2nc3sc(C(=O)N4CCCc5ccccc54)c(N)c3cc12 | 74.7* | -16.5 | 38.4 | 46.5 | 59.0* | 57.5*
Cc1ccc(C(=O)COC(=O)C2CC3CCCC(C2)C3=O)cc1[N+](=O)[O-] (stereo not drawn) | -2.4 | -8.9 | 18.1 | 24.7 | 43.4* | 22.4
C/C(=N\NC(=O)CC#N)C1COc2ccccc2O1 (stereo not drawn) | 3.5 | 1.3 | 0.4 | 20.5 | 2.8 | .
O=C(NC(O)C(=O)c1cccs1)c1cccnc1 (stereo not drawn) | 10.3 | -6.7 | 6.6 | 25.4 | 50.0* | 31.3
Cc1ccc(C)c(S(=O)(=O)Nc2ccc(O)c(C(=O)O)c2)c1 | -4.6 | 0.5 | 4.1 | -3.3 | 47.8* | 36.1
Cc1ccc(C(=O)COC(=O)CCN2C(=O)C3C4CCC(C4)C3C2=O)cc1[N+](=O)[O-] (stereo not drawn) | 19.2 | -22.6 | 15.5 | 24.7 | 50.2* | 44.0
Cc1cccc2c1NC(=O)C2=Nc1ccc(Cl)cc1 | 9.2 | -13.8 | 32.2 | 75.9* | 63.0* | 93.9*
O=C(CN1C(=O)C2C3C=CC(C3)C2C1=O)OCC(=O)c1ccc(Cl)c([N+](=O)[O-])c1 (stereo not drawn) | 5.3 | -37.6 | 48.5* | 70.6* | 81.3* | 143.4*
Cc1ccc(C(=O)COC(=O)CN2C(=O)C3C4CCC(C4)C3C2=O)cc1[N+](=O)[O-] (stereo not drawn) | -4.6 | -0.6 | 14.5 | 49.8 | 48.5* | 35.3
COCCNC(=S)N/N=C(\C)c1ccc(Cl)c(Cl)c1Cl | 13.4 | -3.9 | 27.0 | 38.4 | 43.3* | 35.6
Cc1ccc(C(=O)NCC(=O)OCC(=O)c2ccc(C)c([N+](=O)[O-])c2)cc1 | 5.3 | -4.0 | 16.7 | 40.1 | 55.0* | 60.2*
O=C(NCc1ccccc1)c1ccccc1 | -5.9 | . | -5.1 | 13.2 | . | .

Screening data as filed in PubChem.
